According to ChEMBL document CHEMBL5678818, “Discovery of potent SOS1 inhibitors that block RAS activation via disruption of the RAS-SOS1 interaction” (Proc Natl Acad Sci U S A, 2019):
The source made the active and inactive calls. The calls are words filed in the database; no cut-off is given here.

Columns and labels:
Calu-1 [1] = test: Antiproliferative activity against human Calu-1 cells assessed as inhibition of cell viability incubated for 72 hrs by Cell Titer Glo assay; assay type: functional, cell-based; conditions: Calu-1, 72 h
[2] = target: GTPase KRas (Homo sapiens) (UniProt P01116); test: Stabilization of N-terminal His10-tagged wild-type recombinant human KRAS (1 to 169 residues) expressed in Escherichia coli assessed as change in melting temperature at 100 uM with heating from 25 to 85 degreeC by thermal shift assay
KG-1 = test: Antiproliferative activity against human KG-1 cells assessed as inhibition of cell viability incubated for 72 hrs by Cell Titer Glo assay; assay type: functional, cell-based
[3] = target: Son of sevenless homolog 2 (Homo sapiens, UniProt Q07890); test: (§1) Inhibition of N-terminal His10-tagged wild-type recombinant human SOS2 catalytic domain (564 to 1043 residues) expressed in Escherichia coli assessed as reduction in KRAS G12C mutant activation preincubated for 10 mins with KRAS followed by SOS2 addition measured after 30 mins in presence of EDA-GTP-DY-647P1 by HTRF analysis
[4] = target: Epidermal growth factor receptor (Homo sapiens, UniProt P00533); test: Inhibition of human EGFR using biotin-aminohexyl-AEEEEYFELVAKKK as substrate preincubated for 15 mins followed by substrate/ATP addition measured after 20 mins by FRET assay
K562 [5] = test: Antiproliferative activity against human K562 cells assessed as inhibition of cell viability incubated for 72 hrs by Cell Titer Glo assay; assay type: functional, cell-based; conditions: K562, 72 h
In short: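 K-562 cells (wild-type KRAS, sourced from ATCC) were tested for antiproliferative response.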

[6] = target: T1, Son of sevenless homolog 1 (Homo sapiens) (UniProt Q07889); test: Stabilization of N-terminal His10-tagged wild-type recombinant human SOS1 catalytic domain (564 to 1049 residues) expressed in Escherichia coli assessed as change in melting temperature at 100 uM with heating from 25 to 85 degreeC by thermal shift assay
T1 sequence (whole entry): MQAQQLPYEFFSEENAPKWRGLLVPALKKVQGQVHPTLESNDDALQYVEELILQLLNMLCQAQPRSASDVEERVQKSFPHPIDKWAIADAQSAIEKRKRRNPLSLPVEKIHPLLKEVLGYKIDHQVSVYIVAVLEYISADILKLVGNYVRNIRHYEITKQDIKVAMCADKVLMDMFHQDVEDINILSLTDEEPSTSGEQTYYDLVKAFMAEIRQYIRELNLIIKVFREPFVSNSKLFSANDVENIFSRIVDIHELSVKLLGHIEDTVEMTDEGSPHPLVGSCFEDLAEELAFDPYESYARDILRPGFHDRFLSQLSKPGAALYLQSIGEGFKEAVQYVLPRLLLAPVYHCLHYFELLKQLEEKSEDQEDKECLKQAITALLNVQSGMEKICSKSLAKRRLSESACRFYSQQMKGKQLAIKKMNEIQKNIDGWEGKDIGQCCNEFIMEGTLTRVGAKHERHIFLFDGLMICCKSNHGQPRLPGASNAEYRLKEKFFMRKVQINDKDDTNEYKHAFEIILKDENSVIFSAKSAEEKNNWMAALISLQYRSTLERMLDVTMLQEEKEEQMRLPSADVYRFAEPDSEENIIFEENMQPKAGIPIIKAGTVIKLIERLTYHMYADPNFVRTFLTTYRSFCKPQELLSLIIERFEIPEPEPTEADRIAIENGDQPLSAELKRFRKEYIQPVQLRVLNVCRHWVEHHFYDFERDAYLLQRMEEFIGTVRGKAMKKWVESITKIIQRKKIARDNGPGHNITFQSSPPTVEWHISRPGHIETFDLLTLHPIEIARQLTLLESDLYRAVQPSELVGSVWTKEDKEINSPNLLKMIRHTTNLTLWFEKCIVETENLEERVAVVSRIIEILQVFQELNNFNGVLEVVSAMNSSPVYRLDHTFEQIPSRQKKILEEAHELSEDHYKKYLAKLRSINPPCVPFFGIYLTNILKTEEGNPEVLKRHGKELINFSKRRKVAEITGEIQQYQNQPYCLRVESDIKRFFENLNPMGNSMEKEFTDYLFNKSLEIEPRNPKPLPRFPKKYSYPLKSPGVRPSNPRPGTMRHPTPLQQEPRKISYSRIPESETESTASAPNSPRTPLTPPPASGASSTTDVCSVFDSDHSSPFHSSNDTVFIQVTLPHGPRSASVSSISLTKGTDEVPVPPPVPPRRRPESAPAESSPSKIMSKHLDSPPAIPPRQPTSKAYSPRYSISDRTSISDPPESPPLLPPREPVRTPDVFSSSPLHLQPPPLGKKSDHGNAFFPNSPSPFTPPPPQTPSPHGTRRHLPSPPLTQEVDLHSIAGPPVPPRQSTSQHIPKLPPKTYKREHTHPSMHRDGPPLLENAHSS

[7] = target: T2, Guanine nucleotide exchange factor DBS (Homo sapiens, UniProt O15068); test: Inhibition of human DBS assessed as reduction in CDC42 activation preincubated for 1 min with CDC42 followed by DBS addition measured after 20 mins in presence of EDA-GTP-DY-647P1 by HTRF analysis
T2 sequence (O15068 whole entry): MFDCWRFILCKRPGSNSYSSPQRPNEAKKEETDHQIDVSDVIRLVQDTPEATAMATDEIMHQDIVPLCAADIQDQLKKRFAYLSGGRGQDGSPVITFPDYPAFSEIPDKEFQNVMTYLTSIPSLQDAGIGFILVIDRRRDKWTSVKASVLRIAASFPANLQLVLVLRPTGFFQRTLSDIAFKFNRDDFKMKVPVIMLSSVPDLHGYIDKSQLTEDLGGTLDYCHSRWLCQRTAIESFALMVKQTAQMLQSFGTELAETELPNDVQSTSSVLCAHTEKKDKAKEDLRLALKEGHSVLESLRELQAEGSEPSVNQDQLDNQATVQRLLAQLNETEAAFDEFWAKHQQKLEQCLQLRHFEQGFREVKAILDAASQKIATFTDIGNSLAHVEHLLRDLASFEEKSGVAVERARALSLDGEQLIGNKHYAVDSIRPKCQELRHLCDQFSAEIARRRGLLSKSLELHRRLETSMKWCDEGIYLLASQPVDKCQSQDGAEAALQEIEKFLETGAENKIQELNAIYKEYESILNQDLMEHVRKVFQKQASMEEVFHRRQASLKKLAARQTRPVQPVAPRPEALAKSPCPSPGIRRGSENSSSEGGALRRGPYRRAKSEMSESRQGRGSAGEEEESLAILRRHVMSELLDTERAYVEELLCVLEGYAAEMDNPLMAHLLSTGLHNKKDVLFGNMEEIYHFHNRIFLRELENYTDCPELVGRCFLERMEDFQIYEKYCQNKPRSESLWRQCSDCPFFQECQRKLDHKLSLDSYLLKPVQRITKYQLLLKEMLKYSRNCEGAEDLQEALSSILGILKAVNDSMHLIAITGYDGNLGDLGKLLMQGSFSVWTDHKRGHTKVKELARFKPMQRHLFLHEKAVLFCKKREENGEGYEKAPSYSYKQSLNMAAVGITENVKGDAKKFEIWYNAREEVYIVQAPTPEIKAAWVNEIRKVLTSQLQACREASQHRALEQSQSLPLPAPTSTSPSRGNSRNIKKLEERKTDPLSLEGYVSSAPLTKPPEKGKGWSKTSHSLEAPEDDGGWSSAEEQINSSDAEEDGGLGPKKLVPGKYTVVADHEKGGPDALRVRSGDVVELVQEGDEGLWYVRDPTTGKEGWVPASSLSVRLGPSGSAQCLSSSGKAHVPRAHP

[8] = test system: GTPase KRas (Homo sapiens), P01116 [G12C]; test: Stabilization of N-terminal GST-tagged recombinant human KRAS G12C mutant (1 to 169 residues) expressed in Escherichia coli assessed as change in melting temperature at 100 uM with heating from 25 to 85 degreeC by thermal shift assay
THP-1 = test: Antiproliferative activity against human THP-1 cells assessed as inhibition of cell viability incubated for 72 hrs by Cell Titer Glo assay; assay type: functional, cell-based
K562 [9] = test: Effect on total ERK level in human K562 cells incubated for 60 mins by HTRF analysis; assay type: functional, cell-based
In short: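 K-562 cells (wild-type KRAS) were sourced from ATCC. Cells were incubated with compound for 60 min, and total ERK was quantified alongside pERK.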

Calu-1 [10] = test: Effect on total ERK level in human Calu-1 cells incubated for 24 hrs by HTRF analysis; assay type: functional, cell-based
In short: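 Calu-1 cells carry two KRAS G12C alleles and were sourced from CLS. Total and pERK levels were both analyzed after compound treatment.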

NCI-H358 = test: Antiproliferative activity against human NCI-H358 cells assessed as inhibition of cell viability incubated for 72 hrs by Cell Titer Glo assay; assay type: functional, cell-based; conditions: NCI-H358, 72 h
In short: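 NCI-H358 cells (KRAS G12C mutant) were sourced from ATCC.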

SOS1-KRAS = SOS1-KRAS (Homo sapiens, UniProt Q07889); test: Inhibition of N-terminal GST-tagged recombinant human KRAS G12C mutant (1 to 169 residues) expressed in Escherichia coli/N-terminal His10-tagged wild-type recombinant human SOS1 catalytic domain (564 to 1049 residues) expressed in Escherichia coli protein-protein interaction preincubated for 2 mins with KRAS followed by SOS1 addition measured after 60 mins in presence of anti-6His-XL665 by HTRF analysis
GTPase KRas = GTPase KRas (Homo sapiens, UniProt P01116, G12C); test: Inhibition of N-terminal GST-tagged recombinant human KRAS G12C mutant (1 to 169 residues) expressed in Escherichia coli assessed as reduction in intrinsic GTP exchange preincubated for 10 mins with KRAS followed by SOS1 addition measured after 30 mins in presence of EDA-GTP-DY-647P1 by HTRF analysis
[11] = target: T3, Son of sevenless homolog 1 (Homo sapiens, UniProt Q07889); test: Inhibition of SOS1 in human K562 cells assessed as reduction in pERK level incubated for 60 mins by HTRF analysis; assay type: cell-based
T3 sequence (Q07889 whole entry): T1 sequence (whole entry)

GTPase KRas/RAF1 = GTPase KRas/RAF1 (Homo sapiens, UniProt P01116+P04049); test: Inhibition of N-terminal His10-tagged wild-type recombinant human KRAS (1 to 169 residues) expressed in Escherichia coli/N-terminal GST-tagged recombinant human CRAF RBD (51 to 131 residues) expressed in Escherichia coli protein-protein interaction preincubated for 30 mins with KRAS followed by CRAF RBD addition measured after 60 mins in presence of anti-6His-XL665/GTP by HTRF analysis
[12] = target: T4, Son of sevenless homolog 1 (Homo sapiens, UniProt Q07889); test: as §1, with “SOS1” for “SOS2”, “1049” for “1043”
[13] = target: T4, Son of sevenless homolog 1; test: as §1, with “human SOS1” for “human SOS2”, “to 1049” for “to 1043”, “for 2” for “for 10”, “by SOS1” for “by SOS2”, “after 20” for “after 30”
[14] = target: T3, Son of sevenless homolog 1; test: Inhibition of SOS1 in human MOLM-13 cells assessed as reduction in pERK level incubated for 60 mins by HTRF analysis; assay type: cell-based
[15] = target: T3, Son of sevenless homolog 1; test: Inhibition of SOS1 in human Calu-1 cells assessed as reduction in RAS activation pretreated for 30 mins followed by EGF stimulation for 3 mins by G-LISA analysis; assay type: cell-based
[16] = target: T3, Son of sevenless homolog 1; test: Inhibition of SOS1 in human Calu-1 cells assessed as reduction in pERK level incubated for 24 hrs by HTRF analysis; assay type: cell-based
[17] = target: T3, Son of sevenless homolog 1; test: Inhibition of SOS1 in human HeLa cells assessed as reduction in RAS activation pretreated for 30 mins followed by EGF stimulation for 3 mins by G-LISA analysis; assay type: cell-based
[18] = target: T3, Son of sevenless homolog 1; test: Inhibition of N-terminal His10-tagged wild-type recombinant human SOS1 catalytic domain (564 to 1049 residues) expressed in Escherichia coli assessed as reduction in wild-type KRAS activation preincubated for 10 mins with KRAS followed by SOS1 addition measured after 30 mins in presence of EDA-GTP-DY-647P1 by HTRF analysis

CNCc1ccccc1-c1csc(C(C)Nc2nc(C)nc3cc(OC)c(OC)cc23)c1 (stereo not drawn)
IC50 (Calu-1 [1]): 2.05 µM | ΔTm [2]: -0.67 °C | Activity (KG-1): Active | IC50 [3]: > 20 µM | IC50 [4]: > 20 µM | IC50 (K562 [5]): 1.1 µM | ΔTm [6]: 2.96 °C | IC50 [7]: > 20 µM | ΔTm [8]: -0.57 °C | Activity (THP-1): Active | Activity (K562 [9]): inactive | Activity (Calu-1 [10]): inactive | IC50 (NCI-H358): 2.66 µM

COc1cc2nc(C)nc(NC(C)c3ccc(-c4cnc5n4CCC5)s3)c2cc1OC (stereo not drawn)
IC50 (SOS1-KRAS): 0.4 µM | IC50 (GTPase KRas): > 20 µM | IC50 [11]: 1.16 µM | IC50 (Calu-1 [1]): 0.87 µM | IC50 (GTPase KRas/RAF1): > 20 µM | IC50 [12]: 0.93 µM | IC50 [13]: 0.65 µM | IC50 [14]: 0.45 µM | IC50 [15]: 2 µM | IC50 [3]: > 20 µM | IC50 [16]: 4.46 µM | IC50 [4]: > 20 µM | IC50 [7]: > 20 µM | IC50 [17]: 5.34 µM | IC50 [18]: 0.55 µM
